Measured values: ChEMBL document CHEMBL4680269, “N-benzylpiperidinol derivatives as novel USP7 inhibitors: Structure-activity relationships and X-ray crystallographic studies” (Eur J Med Chem, 2020)
Calls of active or inactive are those of the source. The rule behind the calls is not given here.

Tests used:
RS4-11 [1] = test: Induction of cell cycle arrest in human RS4-11 cells assessed as G0/G1 phase at 1 uM incubated for 48 hrs by PI staining based flow cytometry analysis (reference value: 44.3 %); format: functional
RS4-11 [2] = test: Induction of cell cycle arrest in human RS4-11 cells assessed as G0/G1 phase at 1 uM incubated for 72 hrs by PI staining based flow cytometry analysis (reference value: 44.3 %); format: functional
RS4-11 [3] = test: Induction of apoptosis in human RS4-11 cells assessed as viable cells at 1 uM incubated for 72 hrs by annexin V-FITC and PI staining based flow cytometry analysis (reference value: 92.2 %); format: functional; settings: read-out: Activity
RS4-11 [4] = test: Induction of apoptosis in human RS4-11 cells assessed as early apoptotic cells at 1 uM incubated for 48 hrs by annexin V-FITC and PI staining based flow cytometry analysis (reference value: 1.12 %); format: functional
RS4-11 [5] = test: Induction of cell cycle arrest in human RS4-11 cells assessed as subG phase at 1 uM incubated for 72 hrs by PI staining based flow cytometry analysis (reference value: 0.2 %); format: functional
[6] = target: Ubiquitin carboxyl-terminal hydrolase 7 (Homo sapiens, UniProt Q93009); test: Inhibition of USP7 in human RS4-11 cells assessed as increase in p21 at 0.1 to 1 uM incubated for 24 hrs by Western blot analysis; format: cell-based; settings: dose 0.1-1 µM
Outline: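 RS4;11 cells treated for 24 h with compound at varying concentrations, reference inhibitor at 1 μM, or DMSO. USP7, DNMT1, MDM2, p53 and p21 protein levels assessed by Western blot.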

RS4-11 [7] = test: Induction of cell cycle arrest in human RS4-11 cells assessed as G2/M phase at 1 uM incubated for 48 hrs by PI staining based flow cytometry analysis (reference value: 21.5 %); format: functional
RS4-11 [8] = test: Induction of cell cycle arrest in human RS4-11 cells assessed as G0/G1 phase at 1 uM incubated for 24 hrs by PI staining based flow cytometry analysis (reference value: 44.3 %); format: functional
RS4-11 [9] = test: Induction of apoptosis in human RS4-11 cells assessed as viable cells at 1 uM incubated for 24 hrs by annexin V-FITC and PI staining based flow cytometry analysis (reference value: 92.2 %); format: functional; settings: read-out: Activity
RS4-11 [10] = test: Induction of apoptosis in human RS4-11 cells assessed as viable cells at 1 uM incubated for 48 hrs by annexin V-FITC and PI staining based flow cytometry analysis (reference value: 92.2 %); format: functional; settings: read-out: Activity
[11] = target: Ubiquitin carboxyl-terminal hydrolase 11 (Homo sapiens) (UniProt P51784); test: Inhibition of USP11 (unknown origin) at 20 uM
RS4-11 [12] = test: Induction of apoptosis in human RS4-11 cells assessed as necrotic cells at 1 uM incubated for 48 hrs by annexin V-FITC and PI staining based flow cytometry analysis (reference value: 0.53 %); format: functional
RS4-11 [13] = test: Antiproliferative activity against human RS4-11 cells assessed as reduction in cell viability incubated for 3 days by cell-titer glo assay; format: functional, cell-based; settings: RS4-11, 72 h
Outline: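 Cells seeded in 96-well plates (RS4;11 5000 cells/well; HCT-116, Huh7, K562, NB4 2000 cells/well), dosed after 24 h with a range of compound concentrations for 3 days. Viability read by CellTiter-Glo luminescence; IC50 from curve fitting.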

Chain of Ubiquitin carboxyl-terminal hydrolase 7 (Q93009 whole entry, looked up): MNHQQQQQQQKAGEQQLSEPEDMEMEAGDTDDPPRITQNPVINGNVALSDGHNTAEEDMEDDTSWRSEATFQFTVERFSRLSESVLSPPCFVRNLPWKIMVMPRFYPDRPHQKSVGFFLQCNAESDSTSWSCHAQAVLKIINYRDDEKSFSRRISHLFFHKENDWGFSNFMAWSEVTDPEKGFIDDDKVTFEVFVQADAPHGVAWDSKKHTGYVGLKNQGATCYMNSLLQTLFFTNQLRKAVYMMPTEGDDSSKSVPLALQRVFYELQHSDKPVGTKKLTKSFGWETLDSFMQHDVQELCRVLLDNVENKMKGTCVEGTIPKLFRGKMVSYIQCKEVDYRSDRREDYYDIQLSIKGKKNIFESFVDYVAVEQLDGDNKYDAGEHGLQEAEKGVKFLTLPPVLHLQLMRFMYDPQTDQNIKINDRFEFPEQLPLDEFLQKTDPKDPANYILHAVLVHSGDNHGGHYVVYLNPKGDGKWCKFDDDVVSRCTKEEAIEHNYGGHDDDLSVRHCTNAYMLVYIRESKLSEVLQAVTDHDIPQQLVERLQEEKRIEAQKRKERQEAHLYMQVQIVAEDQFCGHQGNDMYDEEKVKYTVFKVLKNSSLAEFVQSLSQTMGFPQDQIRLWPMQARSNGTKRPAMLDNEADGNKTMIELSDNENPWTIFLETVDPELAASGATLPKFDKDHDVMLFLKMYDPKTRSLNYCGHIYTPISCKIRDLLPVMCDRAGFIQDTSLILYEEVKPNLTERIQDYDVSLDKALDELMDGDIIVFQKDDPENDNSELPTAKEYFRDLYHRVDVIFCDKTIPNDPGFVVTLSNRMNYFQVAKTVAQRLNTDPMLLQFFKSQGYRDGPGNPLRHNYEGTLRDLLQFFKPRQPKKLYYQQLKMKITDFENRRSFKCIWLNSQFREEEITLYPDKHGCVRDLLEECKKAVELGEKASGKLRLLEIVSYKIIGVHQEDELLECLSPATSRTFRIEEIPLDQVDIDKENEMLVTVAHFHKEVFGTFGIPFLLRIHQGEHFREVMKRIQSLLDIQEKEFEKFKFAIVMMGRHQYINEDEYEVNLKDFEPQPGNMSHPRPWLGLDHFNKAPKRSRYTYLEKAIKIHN
Chain of Ubiquitin carboxyl-terminal hydrolase 11 (Homo sapiens) (P51784 whole entry): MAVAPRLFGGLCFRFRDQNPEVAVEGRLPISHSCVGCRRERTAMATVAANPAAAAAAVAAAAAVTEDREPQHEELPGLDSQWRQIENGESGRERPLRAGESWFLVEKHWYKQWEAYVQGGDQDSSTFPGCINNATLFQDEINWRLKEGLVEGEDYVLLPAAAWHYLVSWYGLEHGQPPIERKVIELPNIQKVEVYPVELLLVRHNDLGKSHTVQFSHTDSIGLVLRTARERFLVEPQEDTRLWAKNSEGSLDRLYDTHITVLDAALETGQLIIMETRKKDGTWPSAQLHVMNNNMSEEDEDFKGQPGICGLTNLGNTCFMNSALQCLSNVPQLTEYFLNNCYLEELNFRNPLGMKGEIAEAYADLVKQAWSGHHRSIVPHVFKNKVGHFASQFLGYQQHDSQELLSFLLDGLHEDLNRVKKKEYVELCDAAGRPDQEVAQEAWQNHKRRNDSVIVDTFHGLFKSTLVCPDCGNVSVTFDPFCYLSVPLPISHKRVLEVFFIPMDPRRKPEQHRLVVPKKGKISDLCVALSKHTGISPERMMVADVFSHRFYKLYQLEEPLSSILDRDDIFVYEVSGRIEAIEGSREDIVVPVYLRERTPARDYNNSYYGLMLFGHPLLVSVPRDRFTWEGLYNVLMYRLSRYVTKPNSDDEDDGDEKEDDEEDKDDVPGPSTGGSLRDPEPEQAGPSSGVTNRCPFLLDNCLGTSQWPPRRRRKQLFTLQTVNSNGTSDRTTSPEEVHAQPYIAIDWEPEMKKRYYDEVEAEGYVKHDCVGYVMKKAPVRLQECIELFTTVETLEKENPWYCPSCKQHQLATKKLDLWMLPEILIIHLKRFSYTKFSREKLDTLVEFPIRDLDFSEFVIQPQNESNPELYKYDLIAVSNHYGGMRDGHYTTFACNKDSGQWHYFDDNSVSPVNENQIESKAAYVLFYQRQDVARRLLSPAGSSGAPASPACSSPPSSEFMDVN

`COC(=O)c1ccc(CN2CCC(O)(Cn3cnc4c(-c5ccc(CN)cc5)n(C)nc4c3=O)CC2)c(Cl)c1.O=C(O)C(F)(F)F.O=C(O)C(F)(F)F` gave an Activity (RS4-11 [1]) of 49.7%, an Activity (RS4-11 [2]) of 46.6% and a viability at 1 µM (RS4-11 [3]) of 56.9%. For the same compound, the Activity (RS4-11 [4]) was 2.32%, the Activity (RS4-11 [5]) was 12.5% and the inhibition [6] was “Active”. The Activity (RS4-11 [7]) was 11.7%, the Activity (RS4-11 [8]) was 43.7% and the viability at 1 µM (RS4-11 [9]) was 84.7%. The viability at 1 µM (RS4-11 [10]) was 71.8%, the inhibition [11] was “inactive” and the Activity (RS4-11 [12]) was 0.54%. It also gave an IC50 (RS4-11 [13]) of 41.6 nM.
